Tests used:
[1] = tested on: L1210; experiment: Concentration required for 50% inhibition of cell growth (L1210 Leukemia); assay type: functional, cell-based; conditions: Mus musculus, read-out: pI50 (converted)
In short: (§1)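 L1210 cells in RPMI1640 with 10% fetal calf serum, seeded at (3–4) × 10⁴ cells/mL. Drug added to final 10⁻³ to 10⁻⁶ M, duplicates, with untreated and Me₂SO controls. Incubated at 37 °C in 5% CO₂, counted by Coulter counter.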

[2] = tested on: Rous sarcoma virus; experiment: Inhibition of cell transformation by Rous Sarcoma virus; assay type: functional; conditions: read-out: ID50 (the source's name)
In short: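 Chick embryo fibroblasts at 5 × 10⁵ cells/60-mm dish, given about 200 focus-forming units of Rous sarcoma virus with drug (final 10⁻³ to 10⁻⁶ M, up to 1% Me₂SO in stock) for 8-16 h at 37 °C. Agar overlay with drug for 4 days, then second overlay. Foci counted on days 7-10; % inhibition = (1 − T/C)×100, probit analysis.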

[3] = tested on: L1210; experiment: Dose required for 50% inhibition of cell growth (L1210 Leukemia) calculated at 48 hours by using probit analysis.; assay type: functional, Mus musculus; conditions: for IC50: Mus musculus, L1210, 48 h, read-out: ID50 (the source's name); in short: as §1
[4] = Compound was evaluated for lethal dose in mice; assay type: toxicity, organism-based; conditions: mouse, in vivo
In short: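 Swiss-Webster male mice, six per dose; compound suspended in 2.5% acacia in normal saline and injected intraperitoneally by body weight; vehicle-injected controls. LD50 calculated by probit analysis.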

[5] = tested on: Rous sarcoma virus; experiment: Compound tested for its effect on Rous sarcoma viral replication and virus yield was determined at 2e-5 M; assay type: functional
In short: (§2)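 Chick embryo cells at 5 × 10⁵ cells/60-mm dish, medium replaced with fresh Hams F10 medium plus drug solution and Rous sarcoma virus; control of medium plus virus only. On days 3 and 6, medium plus drug renewed; medium harvested two days later. Virus titer in harvests measured by drug-free focus assay on chick embryo fibroblasts and compared with control.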

[6] = tested on: Rous sarcoma virus; experiment: Compound was tested for percent inhibition against Rous sarcoma viral replication at 2e-5 M; assay type: functional; in short: as §2
[7] = tested on: Rous sarcoma virus; experiment: Compound tested for its effect on Rous sarcoma viral replication and virus yield was determined at 1e-6 M; assay type: functional; in short: as §2
[8] = tested on: Rous sarcoma virus; experiment: Compound was tested for percent inhibition against Rous sarcoma viral replication at 1e-6 M; assay type: functional; in short: as §2
[9] = tested on: Rous sarcoma virus; experiment: Compound tested for its effect on Rous sarcoma viral replication and virus yield was determined at 5e-6M; assay type: functional; in short: as §2
[10] = tested on: Rous sarcoma virus; experiment: Compound was tested for percent inhibition against Rous sarcoma viral replication at 5e-6M; assay type: functional; in short: as §2
[11] = tested on: Mus musculus; experiment: Compound evaluated for % T/C of median survival time at 100 mg/kg against P388 leukemia in mice
[12] = tested on: Rous sarcoma virus; experiment: Compound tested for its effect on Rous sarcoma viral replication and virus yield was determined at 3e-6M; assay type: functional; in short: as §2
[13] = tested on: Rous sarcoma virus; experiment: Compound was tested for percent inhibition against Rous sarcoma viral replication at 3e-6M; assay type: functional; in short: as §2
[14] = tested on: Rous sarcoma virus; experiment: Compound tested for its effect on Rous sarcoma viral replication and virus yield was determined at 7e-6M; assay type: functional; in short: as §2
[15] = tested on: Rous sarcoma virus; experiment: Compound was tested for percent inhibition against Rous sarcoma viral replication at 7e-6M; assay type: functional; in short: as §2

Structure (SMILES) | IC50 [1] [µM] | IC50 [2] [µM] | IC50 [3] [µM] | other results
N/C(=N\O)N/N=C/c1cccnc1 | 22.9 | 81 | 23.1 | 
Cc1ccc(S(=O)(=O)O)cc1.N#Cc1ccc(/C=N/N/C(N)=N/O)cc1 | 9.33 | 97.2 | 9.4 | LD50 [4]: 156 mg/kg
N/C(=N\O)N/N=C/c1ccc(OCc2ccccc2)cc1 | 25.1 | 8.1 | 25.3 | 
Cc1ccc(S(=O)(=O)O)cc1.N/C(=N\O)N/N=C/c1ccc2ccccc2n1 | 6.76 | 43.8 | 6.8 | Virus yield [5]: 25000 ffu ml-1; Inhibition [6]: 84%
COc1ccc(OC)c(/C=N/N=C(\N)NO)c1.Cc1ccc(S(=O)(=O)O)cc1 | 7.08 | 2.7 | 7.1 | Virus yield [7]: 31000 ffu ml-1; Inhibition [8]: 80%
Cc1ccc(S(=O)(=O)O)cc1.Cn1cccc1/C=N/N=C(\N)NO | 2.69 | 4.5 | 2.7 | Virus yield [9]: 90000 ffu ml-1; Inhibition [10]: 44%; LD50 [4]: 322 mg/kg
N/C(=N\O)N/N=C/c1ccc(Cl)c([N+](=O)[O-])c1 | 12.6 | 9.6 | 12.7 | 
Cc1ccc(S(=O)(=O)O)cc1.N/C(=N\O)N/N=C/c1cc(Br)cc(Br)c1O | 16.6 | 6.5 | 16.5 | T/C [11]: 140%
CS(=O)(=O)Oc1cccc(/C=N/N=C(\N)NO)c1 | 14.8 | 35.2 | 14.8 | 
Cc1ccc(S(=O)(=O)O)cc1.N/C(=N\O)N/N=C/c1nccc2ccccc12 | 3.31 | 15.8 |  | Virus yield [12]: 34000 ffu ml-1; Inhibition [13]: 79%; ID50 [3]: 3.3 µM
N/C(=N\O)N/N=C/c1cccc([N+](=O)[O-])c1 | 7.59 | 35.7 | 7.6 | 
Cc1ccc(S(=O)(=O)O)cc1.N/C(=N\O)N/N=C/C1CC2C=CC1C2 (stereo not drawn) | 10.7 |  | 10.6 | Virus yield [14]: 9300 ffu ml-1; Inhibition [15]: 94%
N/C(=N\O)N/N=C/c1ccc(C(F)(F)F)cc1 | 9.12 | 11.8 | 9.2 | 
NC(=O)NO [HYDROXYUREA] | 21.4 |  | 21.6 | 
